According to ChEMBL document CHEMBL3085723, “Design, synthesis and discovery of picomolar selective α4β2 nicotinic acetylcholine receptor ligands” (J Med Chem, 2013):

What was measured:
[1] = test system: HEK293; experiment: Selectivity ratio of Ki for rat alpha3beta4 nAChR expressed in HEK293 cells to Ki for human alpha4beta2 nAChR; assay type: cell-based
[2] = Displacement of [3H]epibatidine from nAChR in rat forebrain; assay type: tissue-based
Summary of the method: (§1)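 Membranes from stably transfected cells or rat forebrain, homogenized in 50 mM Tris·HCl, pH 7.4, at 4 °C and pelleted at 36000g. […] Separation by vacuum filtration on PEI-treated GF/C filters. Ki reported.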

[3] = target: Neuronal acetylcholine receptor; alpha4/beta4 (Rattus norvegicus, UniProt P09483+P12392); experiment: Displacement of [3H]epibatidine from rat alpha4beta4 nAChR expressed in HEK293 cells after 4 hrs; assay type: cell-based; summary of the method: as §1
Neuronal acetylcholine receptor; alpha4/beta4, sequence (P09483 whole entry): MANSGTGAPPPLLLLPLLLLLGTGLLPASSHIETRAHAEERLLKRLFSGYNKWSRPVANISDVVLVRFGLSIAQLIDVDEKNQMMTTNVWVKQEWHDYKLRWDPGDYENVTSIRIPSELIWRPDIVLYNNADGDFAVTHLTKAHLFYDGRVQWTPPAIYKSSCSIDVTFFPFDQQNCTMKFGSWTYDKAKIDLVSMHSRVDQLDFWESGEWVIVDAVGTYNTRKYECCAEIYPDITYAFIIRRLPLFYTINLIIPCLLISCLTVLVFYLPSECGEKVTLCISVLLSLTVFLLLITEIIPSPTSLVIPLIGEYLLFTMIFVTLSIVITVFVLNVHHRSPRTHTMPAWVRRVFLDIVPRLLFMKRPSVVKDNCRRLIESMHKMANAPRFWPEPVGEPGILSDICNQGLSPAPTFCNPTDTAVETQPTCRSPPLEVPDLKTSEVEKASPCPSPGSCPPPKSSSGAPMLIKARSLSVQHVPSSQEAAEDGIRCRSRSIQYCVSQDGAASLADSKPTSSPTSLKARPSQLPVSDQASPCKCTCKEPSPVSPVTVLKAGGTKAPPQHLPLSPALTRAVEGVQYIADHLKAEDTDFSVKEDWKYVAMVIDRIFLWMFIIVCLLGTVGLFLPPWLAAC
Neuronal acetylcholine receptor; alpha4/beta4, sequence (P12392 whole entry): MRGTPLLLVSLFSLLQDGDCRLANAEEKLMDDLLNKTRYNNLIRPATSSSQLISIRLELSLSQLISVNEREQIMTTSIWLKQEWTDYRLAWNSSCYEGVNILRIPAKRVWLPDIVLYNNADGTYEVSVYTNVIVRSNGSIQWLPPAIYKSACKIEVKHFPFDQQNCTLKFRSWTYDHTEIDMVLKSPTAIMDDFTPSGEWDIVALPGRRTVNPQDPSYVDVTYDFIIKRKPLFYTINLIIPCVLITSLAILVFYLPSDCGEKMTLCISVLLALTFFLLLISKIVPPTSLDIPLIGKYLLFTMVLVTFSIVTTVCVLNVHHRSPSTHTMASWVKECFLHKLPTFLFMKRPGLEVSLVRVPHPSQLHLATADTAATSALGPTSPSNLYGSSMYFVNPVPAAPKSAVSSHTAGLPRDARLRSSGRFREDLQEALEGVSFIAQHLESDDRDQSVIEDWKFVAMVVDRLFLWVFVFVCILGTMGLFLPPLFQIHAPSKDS

[4] = target: Neuronal acetylcholine receptor; alpha4/beta2 (Homo sapiens, UniProt P17787+P43681); experiment: Displacement of [3H]epibatidine from human alpha4beta2 nAChR after 4 hrs by cell-based assay
Neuronal acetylcholine receptor; alpha4/beta2, sequence (P17787 whole entry): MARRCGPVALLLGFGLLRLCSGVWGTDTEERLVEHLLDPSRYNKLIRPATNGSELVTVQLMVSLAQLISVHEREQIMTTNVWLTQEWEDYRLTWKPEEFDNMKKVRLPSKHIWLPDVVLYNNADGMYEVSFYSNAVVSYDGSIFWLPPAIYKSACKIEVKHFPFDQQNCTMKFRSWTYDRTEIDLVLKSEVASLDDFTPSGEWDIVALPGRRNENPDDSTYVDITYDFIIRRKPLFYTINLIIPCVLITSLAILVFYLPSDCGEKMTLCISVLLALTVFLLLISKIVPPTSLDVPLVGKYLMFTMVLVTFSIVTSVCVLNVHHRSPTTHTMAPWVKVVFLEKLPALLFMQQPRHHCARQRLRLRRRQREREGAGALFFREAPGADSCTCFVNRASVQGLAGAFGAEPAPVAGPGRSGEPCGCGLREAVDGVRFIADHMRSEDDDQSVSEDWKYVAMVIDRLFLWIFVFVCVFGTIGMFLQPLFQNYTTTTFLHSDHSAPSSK
Neuronal acetylcholine receptor; alpha4/beta2, sequence (P43681 whole entry): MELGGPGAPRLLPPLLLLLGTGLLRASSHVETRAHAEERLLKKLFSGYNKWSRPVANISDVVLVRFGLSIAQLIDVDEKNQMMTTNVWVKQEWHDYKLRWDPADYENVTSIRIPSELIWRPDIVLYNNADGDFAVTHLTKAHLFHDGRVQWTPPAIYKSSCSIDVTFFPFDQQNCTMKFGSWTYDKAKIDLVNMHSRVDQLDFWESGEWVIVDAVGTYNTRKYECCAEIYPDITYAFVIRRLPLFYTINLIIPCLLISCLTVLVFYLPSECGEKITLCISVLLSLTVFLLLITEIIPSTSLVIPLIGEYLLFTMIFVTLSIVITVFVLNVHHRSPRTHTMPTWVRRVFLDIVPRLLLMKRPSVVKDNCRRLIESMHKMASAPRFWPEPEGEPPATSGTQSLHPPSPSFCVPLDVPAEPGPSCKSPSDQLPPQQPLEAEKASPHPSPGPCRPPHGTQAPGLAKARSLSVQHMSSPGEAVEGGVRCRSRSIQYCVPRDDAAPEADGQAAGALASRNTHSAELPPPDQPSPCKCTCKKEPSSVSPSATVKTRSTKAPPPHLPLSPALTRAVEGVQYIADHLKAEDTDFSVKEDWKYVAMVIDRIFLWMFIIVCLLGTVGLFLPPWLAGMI
Summary of the method: (§2)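 Membranes from stably transfected cells or rat forebrain, homogenized in 50 mM Tris·HCl, pH 7.4, at 4 °C and pelleted at 36000g. Separation by vacuum filtration on PEI-treated GF/C filters. Ki reported.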

[5] = target: Neuronal acetylcholine receptor; alpha3/beta2 (Rattus norvegicus, UniProt P04757+P12390); experiment: Displacement of [3H]epibatidine from rat alpha3beta2 nAChR expressed in HEK293 cells after 4 hrs; assay type: cell-based; summary of the method: as §1
Neuronal acetylcholine receptor; alpha3/beta2, sequence (P04757 whole entry): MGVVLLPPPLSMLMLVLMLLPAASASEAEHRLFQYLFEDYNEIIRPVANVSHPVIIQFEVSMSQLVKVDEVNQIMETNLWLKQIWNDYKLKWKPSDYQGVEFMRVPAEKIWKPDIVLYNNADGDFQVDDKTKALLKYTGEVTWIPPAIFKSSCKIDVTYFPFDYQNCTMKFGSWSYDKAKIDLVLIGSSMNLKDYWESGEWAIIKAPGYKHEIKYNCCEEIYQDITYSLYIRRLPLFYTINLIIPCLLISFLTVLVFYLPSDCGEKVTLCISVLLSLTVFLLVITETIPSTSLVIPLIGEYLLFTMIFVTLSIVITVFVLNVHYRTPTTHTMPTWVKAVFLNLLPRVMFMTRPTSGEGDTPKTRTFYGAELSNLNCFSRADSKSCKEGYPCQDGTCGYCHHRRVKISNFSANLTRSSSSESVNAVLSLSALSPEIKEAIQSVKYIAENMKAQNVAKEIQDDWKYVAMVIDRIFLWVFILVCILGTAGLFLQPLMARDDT
Neuronal acetylcholine receptor; alpha3/beta2, sequence (P12390 whole entry): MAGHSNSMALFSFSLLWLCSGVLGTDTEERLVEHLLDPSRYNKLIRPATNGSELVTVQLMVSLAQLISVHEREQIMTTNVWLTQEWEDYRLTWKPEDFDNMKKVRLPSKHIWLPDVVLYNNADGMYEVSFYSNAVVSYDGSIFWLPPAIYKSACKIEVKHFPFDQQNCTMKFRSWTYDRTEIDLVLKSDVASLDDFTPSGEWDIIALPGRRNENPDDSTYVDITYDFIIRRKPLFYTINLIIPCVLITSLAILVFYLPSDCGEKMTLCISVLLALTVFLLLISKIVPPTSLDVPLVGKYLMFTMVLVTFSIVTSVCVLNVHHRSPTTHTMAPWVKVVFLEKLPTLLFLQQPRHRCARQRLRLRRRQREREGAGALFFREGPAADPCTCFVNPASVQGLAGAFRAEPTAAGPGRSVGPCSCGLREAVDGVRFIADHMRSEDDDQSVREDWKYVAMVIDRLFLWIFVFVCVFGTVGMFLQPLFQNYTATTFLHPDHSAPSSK

[6] = target: Neuronal acetylcholine receptor; alpha2/beta4 (Rattus norvegicus, UniProt P12389+P12392); experiment: Displacement of [3H]epibatidine from rat alpha2beta4 nAChR expressed in HEK293 cells after 4 hrs; assay type: cell-based; summary of the method: as §1
Neuronal acetylcholine receptor; alpha2/beta4, sequence (P12389 whole entry): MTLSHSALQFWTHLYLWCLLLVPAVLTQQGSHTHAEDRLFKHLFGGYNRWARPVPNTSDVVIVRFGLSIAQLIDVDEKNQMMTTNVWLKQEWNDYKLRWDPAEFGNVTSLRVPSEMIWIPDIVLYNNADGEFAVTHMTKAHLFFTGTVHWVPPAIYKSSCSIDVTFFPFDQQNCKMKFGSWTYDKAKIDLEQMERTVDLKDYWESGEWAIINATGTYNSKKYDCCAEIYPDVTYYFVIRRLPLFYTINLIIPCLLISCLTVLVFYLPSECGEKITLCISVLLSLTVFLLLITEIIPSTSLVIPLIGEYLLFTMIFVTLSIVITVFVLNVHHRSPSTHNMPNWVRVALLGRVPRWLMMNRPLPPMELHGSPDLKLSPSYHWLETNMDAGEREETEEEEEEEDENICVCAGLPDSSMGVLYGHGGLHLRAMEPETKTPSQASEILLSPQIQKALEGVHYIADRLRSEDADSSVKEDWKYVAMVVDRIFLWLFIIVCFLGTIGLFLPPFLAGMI
Neuronal acetylcholine receptor; alpha2/beta4, sequence (P12392 whole entry): as the sequence (P12392 whole entry) above

[7] = target: Neuronal acetylcholine receptor; alpha2/beta2 (Rattus norvegicus, UniProt P12389+P12390); experiment: Displacement of [3H]epibatidine from rat alpha2beta2 nAChR expressed in HEK293 cells after 4 hrs; assay type: cell-based; summary of the method: as §1
Neuronal acetylcholine receptor; alpha2/beta2, sequence (P12389 whole entry): as the sequence (P12389 whole entry) above
Neuronal acetylcholine receptor; alpha2/beta2, sequence (P12390 whole entry): as the sequence (P12390 whole entry) above

[8] = target: Neuronal acetylcholine receptor subunit alpha-7 (Rattus norvegicus, UniProt Q05941); experiment: Displacement of [3H]epibatidine from rat alpha7 nAChR expressed in HEK293 cells after 4 hrs; assay type: cell-based; summary of the method: as §2
Neuronal acetylcholine receptor subunit alpha-7, sequence (Q05941 whole entry): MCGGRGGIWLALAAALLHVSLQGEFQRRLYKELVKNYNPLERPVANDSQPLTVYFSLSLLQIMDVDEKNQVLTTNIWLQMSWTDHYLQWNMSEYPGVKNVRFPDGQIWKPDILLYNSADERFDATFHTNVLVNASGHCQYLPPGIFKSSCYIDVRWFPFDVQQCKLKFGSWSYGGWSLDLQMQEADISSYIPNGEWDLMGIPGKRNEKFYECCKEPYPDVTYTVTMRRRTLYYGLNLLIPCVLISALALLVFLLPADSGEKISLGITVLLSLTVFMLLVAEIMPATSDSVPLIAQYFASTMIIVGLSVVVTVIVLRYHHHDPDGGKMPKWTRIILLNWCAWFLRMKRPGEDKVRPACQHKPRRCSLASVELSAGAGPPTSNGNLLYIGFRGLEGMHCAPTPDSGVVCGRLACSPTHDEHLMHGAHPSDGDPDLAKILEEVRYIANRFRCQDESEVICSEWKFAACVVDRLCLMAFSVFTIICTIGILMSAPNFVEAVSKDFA

[9] = target: Neuronal acetylcholine receptor; alpha3/beta4 (Rattus norvegicus, UniProt P04757+P12392); experiment: Displacement of [3H]epibatidine from rat alpha3beta4 nAChR expressed in HEK293 cells after 4 hrs; assay type: cell-based; summary of the method: as §1
Neuronal acetylcholine receptor; alpha3/beta4, sequence (P04757 whole entry): as the sequence (P04757 whole entry) above
Neuronal acetylcholine receptor; alpha3/beta4, sequence (P12392 whole entry): as the sequence (P12392 whole entry) above

[10] = Fraction unbound in rat plasma at 5 uM after 4 hrs by equilibrium dialysis method; assay type: ADME, cell-free
Summary of the method: (§3)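 Test agent at 5 μM incubated in rat plasma or brain homogenate. Dialysed against PBS in a RED equilibrium dialysis device for 4 h, both sides quantified by LC/MS/MS. Unbound fraction from protein-containing vs protein-free concentrations. Brain value corrected for homogenate dilution factor D.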

[11] = Fraction unbound in rat brain homogenate at 5 uM after 4 hrs equilibrium dialysis method; assay type: ADME, tissue-based; summary of the method: as §3

| SMILES | Ratio Ki [1] | Ki [2] [nM] | Ki [3] [nM] | Ki [4] [nM] | Ki [5] [nM] | Ki [6] [nM] | Ki [7] [nM] | Ki [8] [nM] | Ki [9] [nM] | fraction unbound at 4 h, 5 µM [10] | fraction unbound at 4 h, 5 µM [11] |
| --- | --- | --- | --- | --- | --- | --- | --- | --- | --- | --- | --- |
| Cc1cccc(C#Cc2cncc(OC[C@@H]3CCN3)c2)c1 | 87000 | 1.1 | 12 | 0.046 | 0.34 | 46 | 0.053 | – | – | – | – |
| COc1cc(F)cc(C#Cc2cncc(OC[C@@H]3CCN3)c2)c1 | 17000 | 1.7 | 10 | 0.076 | 0.59 | 53 | 0.091 | – | – | – | – |
| c1ccc(-c2cncc(OC[C@@H]3CCN3)c2)cc1 | 9280 | 1.1 | 6.2 | 0.14 | 5 | 36 | 0.22 | 11000 | 1300 | – | – |
| FC(F)(F)c1cccc(C#Cc2cncc(OC[C@@H]3CCN3)c2)c1 | 5400 | 3.5 | 11 | 0.26 | 1.4 | 54 | 0.28 | – | – | – | – |
| Fc1cc(F)cc(C#Cc2cncc(OC[C@@H]3CCN3)c2)c1 | 28000 | 0.73 | 4.7 | 0.05 | 0.52 | 23 | 0.063 | – | 540 | – | – |
| CC(C)NCC(O)COc1cccc2ccccc12 (stereo unspecified) [PROPRANOLOL] | – | – | – | – | – | – | – | – | – | 0.0961 | – |
| C(#Cc1cncc(OC[C@H]2CCN2)c1)c1ccccc1 | 15000 | 1.1 | 8.9 | 0.11 | 0.92 | 46 | 0.19 | – | – | – | – |
| Fc1ccc(C#Cc2cncc(OC[C@@H]3CCN3)c2)cc1 | 7800 | 0.5 | 7.2 | 0.083 | 0.41 | 37 | 0.045 | – | – | – | – |
| Clc1cccc(C#Cc2cncc(OC[C@@H]3CCN3)c2)c1 | 37000 | 1.7 | 17 | 0.093 | 1.6 | 150 | 0.19 | – | – | – | – |
| O=C(CCCN1CCC(O)(c2ccc(Cl)cc2)CC1)c1ccc(F)cc1 [HALOPERIDOL] | – | – | – | – | – | – | – | – | – | – | 0.016 |
